Several values for one entry are separate records, joined by “and”; a condition that tells them apart may be missing. Equal entries are not always repeated.

A word on the Ki: it is a dissociation constant, usually derived from enzyme kinetics or from competition with a known ligand. A high value points to a looser hold on the target. For orientation: ED50 means the midpoint of the dose-response relation.

Assay [1] has as its target 5-hydroxytryptamine receptor 2A (Rattus norvegicus, UniProt P14842). Description: Compound was tested for binding affinity using [3H]MDL-100,907 at 5-hydroxytryptamine 2A receptor sites in rat cortical homogenate. The gist of the method: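 Membranes (200-400 µg protein) from rat frontal cortex homogenate were incubated with 0.2 nM [3H]MDL100907 and competing drug for 15 min at 37 °C. The buffer was Tris-HCl pH 7.4 with EDTA, pargyline, CaCl2 and ascorbate. Bound and free ligand were separated by GF/C filtration and read by scintillation counting. Nonspecific binding was taken with 10 µM cinanserin. […] values come from at least three experiments, each in triplicate.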

Assay [2] addresses 5-hydroxytryptamine receptor 2A (Rattus norvegicus) (UniProt P14842). The assay can be described thus: Compound was tested for binding affinity at 5-hydroxytryptamine 2A receptor sites in rat cortical homogenate using [125I]-2,5-Dimethoxy -4-iodoamphetamine (DOI). The gist of the method: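 Rat frontal cortex membranes were washed in 50 mM Tris-HCl pH 7.4 and preincubated at 37 °C in buffer with EDTA, pargyline, CaCl2 and ascorbate. They were incubated with [125I]DOI and test drug for 15 min at 37 °C, then filtered, and the filters were gamma-counted. Cinanserin (10 µM) defined nonspecific binding. Values come from at least three experiments, each in triplicate.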

The subject of assay [3] is Rattus norvegicus. Description: Substitution tests were carried out for the compound in LSD- trained rats dosed with 0.02 mg/kg drug and the binding data was reported. It is filed as functional.
Assay [4] deals with Rattus norvegicus. Description: Percentage of rats selecting the drug liver at dose of 0.04 mg/kg. It counts as functional. The gist of the method:
(§1)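 Male Sprague–Dawley rats were trained in a two-lever FR50 food-reinforced task to discriminate LSD (0.08 mg/kg) or DOI (0.4 mg/kg) from saline. Test drugs were given i.p. in 0.9% saline 30 min before the session. The lever first pressed 50 times was scored as selected, and the result is the percentage of rats selecting the drug lever.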

The test system of assay [5] is Rattus norvegicus. Description: Percentage of rats selecting the drug liver at dose of 0.01 mg/kg. It counts as functional. The gist of the method:
as §1

Assay [6] relates to Rattus norvegicus. The assay can be described thus: Percentage of rats selecting the drug liver at dose of 0.08 mg/kg. It is filed as functional. In a few lines:
as §1

In assay [7] the test system is Rattus norvegicus. Description: Substitution tests were carried out for the compound in LSD- trained rats dosed with 0.046 uM/kg drug and the binding data was reported. It is filed as functional.
Assay [8] relates to Rattus norvegicus. The assay can be described thus: Percentage of rats selecting the drug liver at dose of 0.02 mg/kg. It is filed as functional. The gist of the method: as §1
In assay [9] the test system is Rattus norvegicus. The assay can be described thus: Percentage of rats selecting the drug liver at dose of 0.2 mg/kg. It counts as functional. In a few lines: as §1
For assay [10], the system named is Rattus norvegicus. Description: Percentage of rats selecting the drug liver at dose of 0.1 mg/kg. It counts as functional. The gist of the method:
as §1

Assay [11] concerns Rattus norvegicus. The assay can be described thus: Percentage of rats selecting the drug liver at dose of 0.4 mg/kg. It counts as functional. The gist of the method:
as §1

Assay [12] deals with Rattus norvegicus. The assay can be described thus: Percentage of rats selecting the drug liver at dose of 1.36 mg/kg. It is filed as functional. In a few lines: as §1
The test system of assay [13] is Rattus norvegicus. Description: Percentage of rats selecting the drug liver at dose of 0.68 mg/kg. It counts as functional. In a few lines:
as §1

For assay [14], the system named is Rattus norvegicus. Description: Substitution tests were carried out for the compound in DOI- trained rats dosed with 0.50 uM/kg drug and the binding data was reported. It counts as functional. In a few lines: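 Rats trained on DOI (0.4 mg/kg i.p.) versus saline under an FR50 two-lever food schedule received the test drug i.p. in saline 30 min before testing. Quantal scoring used the lever first reaching 50 presses to give %SDL. ED50 and 95% CI were obtained by the Litchfield–Wilcoxon log-probit method when a dose reached ≥80% SDL.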

In assay [15] the test system is Rattus norvegicus. The assay can be described thus: Percentage of rats selecting the drug liver at dose of 0.65 mg/kg. It counts as functional. The gist of the method:
as §1

For assay [16], the system named is Rattus norvegicus. The assay can be described thus: Substitution tests were carried out for the compound in DOI- trained rats dosed with 0.12 mg/kg drug and the binding data was reported. It is filed as functional.
Assay [17] relates to Rattus norvegicus. The assay can be described thus: Substitution tests were carried out for the compound in LSD- trained rats dosed with 0.06 mg/kg drug and the binding data was reported. It is filed as functional.
Assay [18] concerns Rattus norvegicus. Description: Percentage of rats selecting the drug liver at dose of 0.33 mg/kg. It counts as functional. The gist of the method: as §1
For assay [19], the system named is Rattus norvegicus. Description: Percentage of rats selecting the drug liver at dose of 0.16 mg/kg. It counts as functional. The gist of the method:
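Male Sprague–Dawley rats (200-220 g) were trained in a two-lever FR 50 food-reinforced task to discriminate LSD (0.08 mg/kg) or DOI (0.4 mg/kg) from saline. Drugs were given i.p. in 0.9% saline 30 min before the session. Scoring was quantal: the lever first reaching 50 presses counted as selected, and %SDL is the percentage of rats choosing the drug lever.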

In assay [20] the test system is Rattus norvegicus. Description: Substitution tests were carried out for the compound in LSD- trained rats dosed with 0.25 uM/kg drug and the binding data was reported. It counts as functional. The gist of the method: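 Rats trained on LSD (0.08 mg/kg i.p.) versus saline under an FR50 two-lever food schedule received the test drug i.p. in 0.9% saline 30 min before the session. The lever first given 50 presses was scored as selected, giving %SDL. ED50 (95% CI) came from Litchfield–Wilcoxon log-probit analysis, and none was calculated where ≥50% of rats were disrupted.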

For assay [21], the system named is Rattus norvegicus. The assay can be described thus: Percentage of rats selecting the drug liver at dose of 0.12 mg/kg. It is filed as functional. The gist of the method: as §1
For assay [22], the system named is Rattus norvegicus. The assay can be described thus: Percentage of rats selecting the drug liver at dose of 0.23 mg/kg. It counts as functional. The gist of the method:
as §1

Assay [23] relates to Rattus norvegicus. The assay can be described thus: Percentage of rats selecting the drug liver at dose of 0.03 mg/kg. It is filed as functional. In a few lines:
as §1

In assay [24] the test system is Rattus norvegicus. The assay can be described thus: Percentage of rats selecting the drug liver at dose of 0.06 mg/kg. It counts as functional. In a few lines: as §1

Sequence of 5-hydroxytryptamine receptor 2A (Rattus norvegicus) (P14842 whole entry): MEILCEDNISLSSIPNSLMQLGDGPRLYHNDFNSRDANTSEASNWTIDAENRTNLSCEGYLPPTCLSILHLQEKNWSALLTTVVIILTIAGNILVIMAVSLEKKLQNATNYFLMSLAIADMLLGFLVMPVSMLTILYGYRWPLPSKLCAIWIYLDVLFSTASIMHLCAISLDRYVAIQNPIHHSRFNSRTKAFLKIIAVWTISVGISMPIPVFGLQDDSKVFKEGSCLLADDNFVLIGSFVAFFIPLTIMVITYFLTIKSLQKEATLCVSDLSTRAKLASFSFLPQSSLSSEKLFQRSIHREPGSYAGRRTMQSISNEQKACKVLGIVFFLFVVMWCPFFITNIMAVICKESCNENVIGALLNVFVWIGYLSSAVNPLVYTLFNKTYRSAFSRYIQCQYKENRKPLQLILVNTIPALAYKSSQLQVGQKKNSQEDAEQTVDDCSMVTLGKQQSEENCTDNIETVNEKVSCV
Sequence of 5-hydroxytryptamine receptor 2A (P14842 whole entry): as above

In assay [1], `CN(C)CCc1c[nH]c2cccc(O)c12` [PSILOCIN] had an inhibitory constant (Ki) of 0.39 µM. Besides, in [2], the K0.5 turned out to be 6 nM.
Turning to `CCN(CC)C(=O)[C@@H]1C=C2c3cccc4[nH]cc(c34)C[C@H]2N(C)C1` [LYSERGIDE], the ED50 is 0.012 µmol/kg in the assay with Rattus norvegicus [3] and 0.026 µmol/kg in the assay with Rattus norvegicus [7]. Besides, the SDL was determined as 81% in the assay with Rattus norvegicus [4], 46% in the assay on Rattus norvegicus [5], 100% in the assay on Rattus norvegicus [6] and 78% in the assay on Rattus norvegicus [8].
Take `COc1cc(CC(C)N)c(OC)cc1I` (stereo not given): the results for the ED50 in the assay on Rattus norvegicus [3] and in the assay with Rattus norvegicus [7] were 0.12 µmol/kg and 0.28 µmol/kg, respectively. Besides, the SDL amounted to 89% in the assay on Rattus norvegicus [9], 56% in the assay with Rattus norvegicus [10] and 100% with Rattus norvegicus [11].
In assay [1], `COc1ccc2[nH]cc(C3CCN(C)C3)c2c1` (stereo not given) had a Ki of 1.3 µM. In addition, the SDL was 50% with Rattus norvegicus [12]; 33% and 14% in the assay with Rattus norvegicus [13]. In assay [2], the K0.5 stood at 150 nM.
Take `CN1CCC(c2c[nH]c3cccc(O)c23)C1` (stereo not given): the affinity in [1], expressed as Ki, was 0.44 µM. In assay [2], this molecule displayed a K0.5 of 82 nM.
Taken in the same sequence, the figures for `COc1ccc2[nH]cc(C[C@@H]3CCCN3C)c2c1` were over 9.4 µM and 64 nM.
As to `COc1ccc2[nH]cc(C[C@H]3CCCN3C)c2c1`, the affinity in assay [1], expressed as Ki, was 0.4 µM. The ED50 in the assay with Rattus norvegicus [14] amounted to 0.32 µmol/kg; with Rattus norvegicus [16], 0.11 µmol/kg; with Rattus norvegicus [17], 0.14 µmol/kg; in the assay on Rattus norvegicus [20] it was 0.44 µmol/kg. For the same molecule, the SDL was 100% in the assay with Rattus norvegicus [15]; 82% and 88% in the assay on Rattus norvegicus [18]; 20% and 43% in the assay with Rattus norvegicus [6] (0.08 mg/kg); 63% in the assay on Rattus norvegicus [19]. In addition, in [2], the K0.5 was determined as 9.5 nM.
`COc1ccc2[nH]cc(CCN(C)C)c2c1` [MEBUFOTENIN] showed a Ki in assay [1] of 1.6 µM. Also, the K0.5 in [2] came out at 21 nM.
For `CN1CCC[C@@H]1Cc1c[nH]c2cc(O)ccc12`, the Ki in assay [1] is 0.21 µM. The ED50 in the assay with Rattus norvegicus [14] stood at 0.47 µmol/kg; in the assay with Rattus norvegicus [16], 0.11 µmol/kg; with Rattus norvegicus [17], 0.06 µmol/kg; in the assay with Rattus norvegicus [20], 0.25 µmol/kg. The SDL in the assay with Rattus norvegicus [21] is 64% and 43%; in the assay on Rattus norvegicus [22], 100%; in the assay with Rattus norvegicus [23] it was 30%; in the assay on Rattus norvegicus [24], 40% and 14%. For the same molecule, the K0.5 in [2] was 13 nM.
`CN1CCC[C@H]1Cc1c[nH]c2cc(O)ccc12`: in assay [1], the Ki was determined as 4.7 µM. In addition, the K0.5 in [2] worked out at 290 nM.

These data come from ChEMBL document CHEMBL1132441, “Further studies on oxygenated tryptamines with LSD-like activity incorporating a chiral pyrrolidine moiety into the side chain” (J Med Chem, 1999).
